Measurements pooled from the literature.
Protocols differ between the studies behind these lines.
Target: Aurora kinase B (AURKB, Homo sapiens, UniProt Q96GD4)

SMILES | observed | mode | method | tested at | measurement | result
Nc1ncc(-c2nc(N3CCOCC3)nc(N3CCOCC3)n2)c(C(F)F)n1 | binding |  | competition with immobilised ligand | 10 µM | remaining binding | 91%
C#Cc1n[nH]c2c(-c3cn([C@@H](C)c4ccccc4)c(=O)[nH]c3=O)cc(F)cc12 | enzyme activity | inhibitor |  | 0.1 µM | inhibition | 0.1%
N#CC1(c2ccccn2)CCN(Cc2cc(C(=O)O)c(=O)n3ccccc23)CC1 | cell-free assay |  | competition with immobilised ligand | 1 µM | remaining binding | 76%
O=c1[nH]c2ccccc2n1C1CCN(Cc2ccc(-c3[nH]c4cc5ncnc5cc4nc3-c3ccccc3)cc2)CC1 | enzyme activity |  |  | 0.5 µM | remaining activity | 98.7%
COc1ncccc1-c1cnn2ccc(N3CCN(C(=O)OC(C)C)CC3)nc12 | binding |  | competition with immobilised ligand | 1 µM | remaining binding | 58%
CC(C)(C)c1cc(C=C(C#N)C#N)cc(Br)c1O | enzyme activity | inhibitor |  | 0.5 µM | remaining activity | 97.1%
Cn1cc(-c2cccc(N3CCc4c(sc5c4CC(C)(C)C5)C3=O)c2CO)cc(Nc2ccncn2)c1=O | enzyme activity | inhibitor |  | 1 µM | inhibition | 6%
Cn1cncc1[C@](O)(COc1ccc(C#N)cc1-c1ccc(OC(F)(F)F)cc1)c1ccc(C#N)cc1 | cell-free assay |  | competition with immobilised ligand | 1 µM | remaining binding | 100%
C#Cc1n[nH]c2c(-c3cn([C@@H](C)c4ccccn4)c(=O)[nH]c3=O)cc(F)cc12 | enzyme activity | inhibitor |  | 0.1 µM | inhibition | 4.9%
